# Source: ChEMBL document CHEMBL1154674, “Synthesis and evaluation of three 18F-labeled aminophenylbenzothiazoles as amyloid imaging agents” (J Med Chem, 2009)
# Tests used:
# Type in all cases: ADME, organism-based, Macaca mulatta
# [1] = Drug level in normal rhesus monkey white matter assessed as standard uptake value at 109.4 MBq, iv after 111 mins by microPET; conditions: in vivo
# [2] = Drug level in normal rhesus monkey frontal cortex assessed as standard uptake value at 109.4 MBq, iv after 47.5 mins by microPET; conditions: in vivo
# Summary of the method: (§1)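 One normal rhesus monkey, each tracer given iv via the vena saphena (81.2, 96.3 or 109.4 MBq), with 1 day between tracer injections. Dynamic brain μPET over 180 min used frames of 5 × 60 s, 5 × 120 s, 9 × 300 s and 12 × 600 s. Images were reconstructed by filtered back projection with a RAMP filter. Regional time-activity curves were expressed as SUV.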
# [3] = Drug level in normal rhesus monkey cerebellum assessed as standard uptake value at 109.4 MBq, iv after 32.5 mins by microPET; conditions: in vivo
# Summary of the method: (§2)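 One normal rhesus monkey received each tracer via the vena saphena, with 1 day between injections. Dynamic μPET ran 180 min for 18F tracers (5×60 s, 5×120 s, 9×300 s, 12×600 s) and 90 min for the 11C tracer (5×60 s, 5×120 s, 9×300 s, 3×600 s). Filtered back-projection reconstruction (RAMP filter) was used. Time-activity curves were drawn to give regional SUV.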
# [4] = Drug level in normal rhesus monkey cerebellum assessed as standard uptake value at 109.4 MBq, iv after 93 mins by microPET; conditions: in vivo, 1.55 h
# [5] = Drug level in normal rhesus monkey cerebellum assessed as standard uptake value at 109.4 MBq, iv after 81 mins by microPET; conditions: in vivo, 1.35 h
# [6] = Drug level in normal rhesus monkey white matter assessed as standard uptake value at 109.4 MBq, iv after 3.5 mins by microPET; conditions: in vivo
# [7] = Drug level in normal rhesus monkey thalamus assessed as standard uptake value at 109.4 MBq, iv after 12.5 mins by microPET; conditions: in vivo
# [8] = Drug level in normal rhesus monkey cerebellum assessed as standard uptake value at 109.4 MBq, iv after 47.5 mins by microPET; conditions: in vivo; summary of the method: as §2
# [9] = Drug level in normal rhesus monkey thalamus assessed as standard uptake value at 109.4 MBq, iv after 37.5 mins by microPET; conditions: in vivo, 0.625 h
# [10] = Drug level in normal rhesus monkey white matter assessed as standard uptake value at 109.4 MBq, iv after 52.5 mins by microPET; conditions: in vivo, 0.875 h
# [11] = Drug level in normal rhesus monkey frontal cortex assessed as standard uptake value at 109.4 MBq, iv after 9.5 mins by microPET; conditions: in vivo
# [12] = Drug level in normal rhesus monkey white matter assessed as standard uptake value at 109.4 MBq, iv after 4.5 mins by microPET; conditions: in vivo, 0.075 h
# [13] = Drug level in normal rhesus monkey cerebellum assessed as standard uptake value at 81.2 MBq, iv after 145 mins by microPET; conditions: in vivo; summary of the method: as §1
# [14] = Drug level in normal rhesus monkey thalamus assessed as standard uptake value at 81.2 MBq, iv after 37.5 mins by microPET; conditions: in vivo, 0.625 h
# [15] = Drug level in normal rhesus monkey parietal cortex assessed as standard uptake value at 81.2 MBq, iv after 27.5 mins by microPET; conditions: in vivo
# [16] = Drug level in normal rhesus monkey cerebellum assessed as standard uptake value at 81.2 MBq, iv after 0.5 mins by microPET; conditions: in vivo; summary of the method: as §1
# [17] = Drug level in normal rhesus monkey white matter assessed as standard uptake value at 81.2 MBq, iv after 42.5 mins by microPET; conditions: in vivo
# [18] = Drug level in normal rhesus monkey thalamus assessed as standard uptake value at 81.2 MBq, iv after 115 mins by microPET; conditions: in vivo
# [19] = Drug level in normal rhesus monkey white matter assessed as standard uptake value at 81.2 MBq, iv after 75 mins by microPET; conditions: in vivo, 1.25 h
# [20] = Drug level in normal rhesus monkey thalamus assessed as standard uptake value at 152.9 MBq, iv after 42.5 mins by microPET; conditions: in vivo
# [21] = Drug level in normal rhesus monkey cerebellum assessed as standard uptake value at 152.9 MBq, iv after 1.5 mins by microPET; conditions: in vivo, 0.025 h; summary of the method: as §2
# [22] = Drug level in normal rhesus monkey frontal cortex assessed as standard uptake value at 152.9 MBq, iv after 8 mins by microPET; conditions: in vivo
# Summary of the method: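 Single normal rhesus monkey; tracer given iv via the vena saphena, 1 day apart from the other tracer injections. Dynamic μPET ran 90 min (5×60 s, 5×120 s, 9×300 s, 3×600 s). Images were reconstructed by filtered back projection with a RAMP filter. Regional time-activity curves were expressed as SUV.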
# [23] = Drug level in normal rhesus monkey pons assessed as standard uptake value at 152.9 MBq, iv after 10 mins by microPET; conditions: in vivo
# [24] = Drug level in normal rhesus monkey parietal cortex assessed as standard uptake value at 152.9 MBq, iv after 65 mins by microPET; conditions: in vivo
# [25] = Drug level in normal rhesus monkey thalamus assessed as standard uptake value at 152.9 MBq, iv after 57.5 mins by microPET; conditions: in vivo
# [26] = Drug level in normal rhesus monkey thalamus assessed as standard uptake value at 152.9 MBq, iv after 85 mins by microPET; conditions: in vivo
# [27] = Drug level in normal rhesus monkey parietal cortex assessed as standard uptake value at 152.9 MBq, iv after 2.5 mins by microPET; conditions: in vivo
# [28] = Drug level in normal rhesus monkey parietal cortex assessed as standard uptake value at 96.3 MBq, iv after 105 mins by microPET; conditions: in vivo, 1.75 h
# [29] = Drug level in normal rhesus monkey pons assessed as standard uptake value at 96.3 MBq, iv after 22.5 mins by microPET; conditions: in vivo, 0.375 h
# [30] = Drug level in normal rhesus monkey white matter assessed as standard uptake value at 96.3 MBq, iv after 47.5 mins by microPET; conditions: in vivo
# [31] = Drug level in normal rhesus monkey thalamus assessed as standard uptake value at 96.3 MBq, iv after 37.5 mins by microPET; conditions: in vivo, 0.625 h
# [32] = Drug level in normal rhesus monkey parietal cortex assessed as standard uptake value at 96.3 MBq, iv after 37.5 mins by microPET; conditions: in vivo, 0.625 h
# [33] = Drug level in normal rhesus monkey thalamus assessed as standard uptake value at 96.3 MBq, iv after 42.5 mins by microPET; conditions: in vivo
# [34] = Drug level in normal rhesus monkey thalamus assessed as standard uptake value at 96.3 MBq, iv after 65 mins by microPET; conditions: in vivo
# [35] = Drug level in normal rhesus monkey thalamus assessed as standard uptake value at 96.3 MBq, iv after 14 mins by microPET; conditions: in vivo
# [36] = Drug level in normal rhesus monkey pons assessed as standard uptake value at 96.3 MBq, iv after 8 mins by microPET; conditions: in vivo
# [37] = Drug level in normal rhesus monkey parietal cortex assessed as standard uptake value at 96.3 MBq, iv after 6 mins by microPET; conditions: in vivo, 0.1 h
# [38] = Drug level in normal rhesus monkey cerebellum assessed as standard uptake value at 96.3 MBq, iv after 10 mins by microPET; conditions: in vivo; summary of the method: as §1
smiles,measurement,setting,value
Nc1ccc2nc(-c3ccc([18F])cc3)sc2c1,SUV,[1],3.82
same,SUV,[2],4.76
same,SUV,[3],4.03
same,SUV,[4],2.52
same,SUV,[5],2.87
same,SUV,[6],2.22
same,SUV,[7],5.39
same,SUV,[8],3.54
same,SUV,[9],5.66
same,SUV,[10],3.54
same,SUV,[11],5.43
same,SUV,[12],2.62
CNc1ccc2nc(-c3ccc([18F])cc3)sc2c1,SUV,[13],1.602
same,SUV,[14],5.69
same,SUV,[15],4.303
same,SUV,[16],0.735
same,SUV,[17],3.757
same,SUV,[18],5.209
same,SUV,[19],3.823
[11CH3]Nc1ccc(-c2nc3ccc(O)cc3s2)cc1 [PITTSBURGH COMPOUND B],SUV,[20],1.223
same,SUV,[21],0.677
same,SUV,[22],2.29
same,SUV,[23],2.036
same,SUV,[24],0.69
same,SUV,[25],0.88
same,SUV,[26],0.672
same,SUV,[27],1.106
CN(C)c1ccc2nc(-c3ccc([18F])cc3)sc2c1,SUV,[28],1.35
same,SUV,[29],1.78
same,SUV,[30],1.37
same,SUV,[31],2.33
same,SUV,[32],1.84
same,SUV,[33],2.46
same,SUV,[34],2.21
same,SUV,[35],2.33
same,SUV,[36],1.44
same,SUV,[37],2.16
same,SUV,[38],1.69
